The test system of one experiment is IRF4/MYC axis. The experiment in a line: Immunoblot of MYC and IRF4 in MM.1S cells. The format is cell-based. The conditions noted are these: 24 h, 2.5 μM. The procedure, abridged: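 MM.1S cells exposed 24 h to DMSO or 2.5 μM of test compounds (CBP/EP300-selective and BRD4-selective). Lysates immunoblotted for MYC and IRF4, with β-actin as loading control.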
On the technique in general: A western blot detects proteins with antibodies after separation by electrophoresis.

The test system of the next experiment is CBP. The conditions noted are these: read-out: CBP IC50; cited from earlier work.
Experiment [1] deals with T1, BRD4 BD1 (Homo sapiens, UniProt O60885). The experiment in a line: BRD4 AlphaScreen assay with biotinylated JQ1. It is filed as binding. A general note: Alpha assays give light when donor and acceptor beads are brought close together.
In a further experiment the target is T2, EP300 (P300) bromodomain (Homo sapiens, UniProt Q09472).
T2 sequence (Q09472 1049-1156 limits assumed): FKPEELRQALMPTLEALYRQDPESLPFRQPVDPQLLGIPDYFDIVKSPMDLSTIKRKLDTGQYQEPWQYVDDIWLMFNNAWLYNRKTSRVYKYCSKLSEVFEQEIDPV
The experiment can be described thus: Differential scanning fluorometry. The format is binding. The note with it: temperature shift. On the technique in general: In DSF a fluorescence change marks the thermal transition of the protein.

Experiment [2] addresses T3, CBP bromodomain (Homo sapiens, UniProt Q92793). The experiment can be described thus: Differential scanning fluorometry. It is filed as binding. The conditions noted are these: for DSF selectivity: CBP and EP300 versus BRD4 BD1, compared with CBP30.
For experiment [3], the target named is T1, BRD4 BD1. The experiment in a line: Differential scanning fluorometry. It is filed as binding. The conditions noted are these: temperature shift.
Experiment [4] addresses T3, CBP bromodomain. The experiment can be described thus: CBP AlphaScreen assay with biotinylated small molecule probe compound C. It is filed as binding. The conditions noted are these: for loss in inhibitory activity against CBP: other warheads in place of 3,5-dimethylisoxazole; for loss in CBP inhibitory activity: compared to compound 23.
The subject of another experiment is MYC expression level. The experiment in a line: Immunoblot of MYC in MOLM13 cells. The format is cell-based. The note with it: 2 h. Put shortly: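 MOLM13 cells seeded in 6-well plates at 1×10^6 cells/well and treated 2 h with DMSO or 3.0 μM test compound or reference CBP inhibitor. Protein extracted in RIPA plus protease inhibitor cocktail, run on Bis-Tris gels, wet-transferred to PVDF. Probed for MYC, β-actin, H3 and H3K27ac with IRDye secondaries.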

For another experiment, the system named is multiple myeloma lines. The experiment can be described thus: Cell viability, multiple myeloma lines. It is filed as cell-based. The conditions noted are these: 5-day incubation. Put shortly:
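Cells seeded at 500/well in 384-well plates; serially pre-diluted test compound added by pin transfer (100 nl). Viability read by CellTiter-Glo luminescence after 5-day incubation. Data normalized to DMSO control; IC50 from nonlinear regression curve fit.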

The test system of another experiment is MOLM13 cells. The experiment can be described thus: CellTiter-Glo cell viability, MOLM13. It is filed as cell-based. The note with it: 5 day, ATP-dependent luminescence. The procedure, abridged:
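MOLM13 cells seeded at 500/well in 384-well plates, given serially pre-diluted test compound or reference CBP inhibitor by pin transfer; 5-day incubation, then ATP-dependent luminescence (CellTiter-Glo).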

Another experiment concerns H3K27ac level. The experiment in a line: Immunoblot of H3K27ac in MOLM13 cells. It is filed as cell-based. The conditions noted are these: 2 h.
The next experiment concerns 34 bromodomains. The experiment can be described thus: BROMOSCAN profiling against 34 bromodomains. The note with it: 1 μM compound concentration. The format is binding.

A value given as a limit tells only on which side of the number the result lay.

The term IC50 denotes the concentration that inhibits the measured activity by half.

T3 sequence (Q92793 1085-1192 limits assumed): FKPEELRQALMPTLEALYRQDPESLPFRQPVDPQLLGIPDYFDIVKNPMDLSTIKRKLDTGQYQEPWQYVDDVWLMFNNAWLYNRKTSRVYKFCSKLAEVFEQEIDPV

With `COc1ccc(CCc2nc3cc(-c4c(C)noc4C)ccc3n2C[C@H](C)N2CCOCC2)cc1Cl` [CBP30, reference compound], the IRF4/MYC axis perturbation entry with IRF4/MYC axis is reported as “perturbed”. For the same compound, the IC50 in the experiment with CBP is […]; on BRD4 BD1 [1], 10.1 ± 0.55 µM.
For the compound `Cc1noc(C)c1-c1ccn2c(NC3CCCCC3)c(CCc3ccccc3)nc2c1` [Compound 7, N-cyclohexyl-7-(3,5-dimethylisoxazol-4-yl)-2-phenethylimidazo[1,2-a]pyridin-3-amine], the “DSF activity against EP300” value at EP300 (P300) bromodomain is “more active”. Further, the “DSF activity against CBP” value on CBP bromodomain [2] (temperature shift) is reported as “more active”. On BRD4 BD1 [3], the “DSF activity toward BRD4” value is “very modest activity”.
For `CN1Cc2cc(-c3ccn4c(NC5CCCCC5)c(CCc5ccccc5)nc4c3)ccc2NC1=O` [Compound 9], the “loss in inhibitory activity against CBP” value on CBP bromodomain [4] is recorded as “greater than 10 fold”.
Consider `Cc1[nH]nc2cc(-c3ccn4c(NC5CCCCC5)c(CCc5ccccc5)nc4c3)ccc12` [Compound 10], for which the IRF4/MYC axis perturbation entry in the experiment with IRF4/MYC axis was “not with BRD4 inhibitor”. Also, at CBP bromodomain [4], the “loss in inhibitory activity against CBP” value was “greater than 10 fold”.
The matching figures for `Cc1noc2cc(-c3ccn4c(NC5CCCCC5)c(CCc5ccccc5)nc4c3)ccc12` [Compound 11]: “not with BRD4 inhibitor” and “greater than 10 fold”.
As for `Cc1noc(C)c1-c1ccn2c(NC(C)(C)C)c(CCc3ccccc3)nc2c1` [Compound 13, N-(tert-butyl)-7-(3,5-dimethylisoxazol-4-yl)-2-phenethylimidazo[1,2-a]pyridin-3-amine], the “decrease in CBP inhibitory potency” value on CBP bromodomain [4] (compared to compound 16) was over 5 fold.
For `COc1ccc(CCc2nc3cc(-c4c(C)noc4C)ccn3c2NC23CC4CC(CC(C4)C2)C3)cc1` [Compound 14, N-((3s,5s,7s)-adamantan-1-yl)-7-(3,5-dimethylisoxazol-4-yl)-2-(4-methoxyphenethyl)imidazo[1,2-a]pyridin-3-amine], the “decrease in CBP inhibitory potency” value at CBP bromodomain [4] (compared to compound 16) is reported as over 5 fold.
In the case of `COc1ccc(CCc2nc3cc(-c4c(C)noc4C)ccn3c2NCCN2CCOCC2)cc1` [Compound 15], the “decrease in CBP inhibitory potency” value on CBP bromodomain [4] (compared to compound 16) was about 2 fold.
As for `COc1ccc(CCc2nc3cc(-c4c(C)noc4C)ccn3c2NC2CCCCC2)cc1` [Compound 16, N-cyclohexyl-7-(3,5-dimethylisoxazol-4-yl)-2-(4-methoxyphenethyl)imidazo[1,2-a]pyridin-3-amine], the DSF selectivity entry on CBP bromodomain [2] is “greater selectivity than the known inhibitor, CBP30”. Moreover, on CBP bromodomain [4] (compared to compound 7), the “increase in CBP inhibitory potency” value is on record as 5 fold.
On to `COc1ccc(CCc2nc3cc(-c4c(C)noc4C)ccn3c2NC(C)C)cc1` [Compound 17, 7-(3,5-dimethylisoxazol-4-yl)-N-isopropyl-2-(4-methoxyphenethyl)imidazo[1,2-a]pyridin-3-amine], for which the “decrease in CBP inhibitory potency” value at CBP bromodomain [4] (compared to compound 16) is listed as about 3 fold.
Same read-out and setting: in the case of `COc1ccc(CCc2nc3cc(-c4c(C)noc4C)ccn3c2NC(C)(C)C)cc1` [Compound 18] it was over 5 fold.
Turning to `CCCOc1ccc(CCc2nc3cc(-c4c(C)noc4C)ccn3c2NC2CCCCC2)cc1` [Compound 20], at CBP bromodomain [4] (compared to compound 16), the “decrease in CBP inhibitory potency” value is ~ 4 fold.
In the case of `COc1ccc(CCc2nc3cc(-c4c(C)noc4C)ccn3c2NCc2ccccc2)cc1` [Compound 21], at CBP bromodomain [4] (compared to compound 16), the “decrease in CBP inhibitory potency” value came to 10 fold.
The same measure, in the same setting: in the case of `COc1ccc(CCc2nc3cc(-c4c(C)noc4C)ccn3c2NCc2ccc(Cl)cc2)cc1` [Compound 22] it was 10 fold.
Turning to `COc1ccc(CCc2nc3cc(-c4c(C)noc4C)ccn3c2NC2CCCCC2)cc1Cl` [Compound 23, 2-(3-chloro-4-methoxyphenethyl)-N-cyclohexyl-7-(3,5-dimethylisoxazol-4-yl)imidazo[1,2-a]pyridin-3-amine], in the experiment on IRF4/MYC axis, the IRF4/MYC axis perturbation entry was “perturbed”. Further, the MYC level entry in the experiment with MYC expression level is given as “caused MYC depletion”. In the experiment with multiple myeloma lines, the “MM cell growth inhibition” value is listed as “IC50 values similar to CBP30”. The DSF selectivity result on CBP bromodomain [2] is reported as “greater selectivity than the known inhibitor, CBP30”. In addition, at CBP bromodomain [4] (compared to compound 16), the “more potent against CBP” value is recorded as 2 fold. In the experiment with MOLM13 cells, the “MOLM13 cell growth inhibition” value is reported as “IC50 values similar to CBP30”. Besides, the H3K27ac level entry with H3K27ac level was “reduced the H3K27ac level similar to CBP30”. Besides, the “BROMOSCAN binding and selectivity” value in the experiment with 34 bromodomains was “better binding and selectivity compared to compound 7 and 16”.
With `COc1ccc(CCc2nc3cc(-c4c(C)noc4C)ccn3c2NC2CCCCC2)cc1OC` [Compound 32], at CBP bromodomain [4], the “loss in CBP inhibitory activity” value is recorded as ~ 10 fold.
Regarding `COc1ccc(CCc2nc3cc(-c4c(C)noc4C)ccn3c2NC(C)C)cc1OC` [Compound 33, 2-(3,4-dimethoxyphenethyl)-7-(3,5-dimethylisoxazol-4-yl)-N-isopropylimidazo[1,2-a]pyridin-3-amine], at CBP bromodomain [4], the “loss in CBP inhibitory activity” value turned out to be 49 fold. Also, on BRD4 BD1 [1] (compared to compound 23), the “loss in BRD4 inhibitory activity” value is reported as 4 fold.
